Paper PMC8796305 (ACS Central Science, 2022)

Experiment: Human plasma stability assay
Format: in vitro ADME
Details: 37 °C
Outline: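 Lyophilised human plasma reconstituted in sterile water, stored in aliquots at −80 °C, and thawed at room temperature (three aliquots per compound). Each aliquot spiked with test compound from a 2 mM DMSO stock; Angiotensin I as positive control. Incubated at 37 °C. Samples taken at […], quenched with water/acetonitrile, centrifuged (17 000g, 4 °C, 1 h), and supernatants concentrated.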

Question: With “Angiotensin I (DRVYIHPFHL; Angiotensin-1; UniProt P01019 25-34, looked up)” as the substance, how does the “Time to complete degradation in human plasma” value read?
Answer: Its value is at most 4 h.
